Calls of active or inactive are those of the source.
Legend:
Bos taurus [1] = species: Bos taurus; test: Ratio of Ki for bovine CBR in absence of GABA to Ki for bovine CBR in presence of 50 uM GABA
Homo sapiens [2] = species: Homo sapiens; test: Ratio of Ki for human CBR in absence of GABA to Ki for human CBR in presence of 50 uM GABA
[3] = Displacement of [3H]flumazenil from CBR in bovine cortical membrane; format: cell membranes, Bos taurus
Procedure, shortened: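 Bovine or human cortical membranes washed free of endogenous GABA. […] Nonspecific binding with 10 µM diazepam. At least six concentrations over 3 log units, DMSO 2%. IC50 converted to Ki by Cheng-Prusoff (Kd 0.85 nM bovine, 0.91 nM human). Ki is the mean of three determinations.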

[4] = Displacement of [3H]flumazenil from CBR in human cortical membrane; format: cell membranes
Procedure, shortened: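 Bovine or human cortical membranes washed free of endogenous GABA. Nonspecific binding with 10 µM diazepam. At least six concentrations over 3 log units, DMSO 2%. Ki is the mean of three determinations.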

Mus musculus [5] = test: Anticonvulsant activity in CD1 albino mouse assessed as pentylenetetrazole-induced death latency time at 3 mg/kg, po by; format: functional
Procedure, shortened: (§1)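 Mice dosed po or ip in 1% CMC (10 mL/kg). Pentylenetetrazole 90 mg/kg sc given 30 min later; clonic generalized convulsions observed over 30 min. ANOVA/Fisher PLSD versus vehicle controls.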

Homo sapiens [6] = species: Homo sapiens; test: Displacement of [3H]flumazenil from CBR in human cortical membrane at 10 uM; format: cell membranes
Mus musculus [7] = test: Toxic myorelaxant activity in CD1 albino mouse assessed as number of falls in 30 secs at 3 mg/kg, po after 30 mins by rotarod test; format: toxicity, organism-based; design: dose 3 mg/kg, route oral; settings: in vivo
Procedure, shortened: (§2)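 Male CD-1 mice, dosed po or ip in 1% CMC (10 mL/kg). Rota-rod at 16 rpm; falls counted over 30 s, 30 min after dosing. At least 15-20 mice per group; ANOVA with Fisher PLSD versus CMC/saline controls.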

Mus musculus [8] = test: Toxic myorelaxant activity in CD1 albino mouse assessed as number of falls in 30 secs at 0.3 mg/kg, po after 30 mins by rotarod test; format: toxicity, organism-based; design: dose 0.3 mg/kg, route oral; settings: in vivo; procedure, shortened: as §2
Mus musculus [9] = test: Effect on learning and memory performance in CD1 albino mouse assessed as retention session latency at 3 mg/kg, po by passive avoidance test; format: functional
Procedure, shortened: (§3)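 Mice dosed po or ip in 1% CMC (10 mL/kg). Step-through passive avoidance in a two-compartment box (lit and dark, joined by guillotine door); latencies recorded in training and retention sessions. At least 15-20 mice per group; ANOVA/Fisher PLSD versus CMC controls.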

Mus musculus [10] = test: Antianxiety activity in CD1 albino mouse assessed as time spent in light at 12.5 mg/kg, po by light-dark box method; format: functional
Procedure, shortened: (§4)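 Male CD-1 mice given drug po or ip in 1% CMC at 10 mL/kg. Light/dark box: number of transfers between compartments and time spent in the lit side recorded. At least 15-20 mice per group; ANOVA/Fisher PLSD versus vehicle.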

Mus musculus [11] = test: Antianxiety activity in CD1 albino mouse assessed as number of crosses at 0.3 mg/kg, po by light-dark box method; format: functional; procedure, shortened: as §4
Mus musculus [12] = test: Effect on learning and memory performance in CD1 albino mouse assessed as training session latency at 12.5 mg/kg, po by passive avoidance test; format: functional; procedure, shortened: as §3
Mus musculus [13] = test: Anticonvulsant activity in CD1 albino mouse assessed as pentylenetetrazole-induced convulsion latency time at 3 mg/kg, po; format: functional; procedure, shortened: as §1
Mus musculus [14] = test: Antianxiety activity in CD1 albino mouse assessed as time spent in light at 1 mg/kg, po by light-dark box method; format: functional; procedure, shortened: as §4
Mus musculus [15] = test: Anticonvulsant activity in CD1 albino mouse assessed as pentylenetetrazole-induced death latency time at 12.5 mg/kg, po; format: functional; procedure, shortened: as §1
Mus musculus [16] = test: Antianxiety activity in CD1 albino mouse assessed as time spent in light at 3 mg/kg, po by light-dark box method; format: functional; procedure, shortened: as §4
Mus musculus [17] = test: Effect on learning and memory performance in CD1 albino mouse assessed as training session latency at 6.5 mg/kg, po by passive avoidance test; format: functional; procedure, shortened: as §3
Mus musculus [18] = test: Effect on ethanol-induced sleep in CD1 albino mouse assessed as endurance time 12.5 mg/kg, po; format: functional
Procedure, shortened: (§5)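 Mice dosed po or ip in 1% CMC (10 mL/kg). Ethanol 4 g/kg ip given 30 min later. Sleep time taken as duration of loss of righting reflex, cut-off 210 min. At least 15-20 mice per group; ANOVA/Fisher PLSD.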

Mus musculus [19] = test: Antianxiety activity in CD1 albino mouse assessed as time spent in light at 0.3 mg/kg, po by light-dark box method; format: functional; procedure, shortened: as §4
Mus musculus [20] = test: Toxic myorelaxant activity in CD1 albino mouse assessed as number of falls in 30 secs at 12.5 mg/kg, po after 30 mins by rotarod test; format: toxicity, organism-based; design: dose 12.5 mg/kg, route oral; settings: in vivo; procedure, shortened: as §2
Mus musculus [21] = test: Anticonvulsant activity in CD1 albino mouse assessed as pentylenetetrazole-induced convulsion latency time at 12.5 mg/kg, po; format: functional; procedure, shortened: as §1
Mus musculus [22] = test: Effect on ethanol-induced sleep in CD1 albino mouse time assessed as endurance time 6.5 mg/kg, po; format: functional; procedure, shortened: as §5
Mus musculus [23] = test: Effect on ethanol-induced sleep in CD1 albino mouse time assessed as endurance time 3 mg/kg, po; format: functional; procedure, shortened: as §5
Mus musculus [24] = test: Effect on ethanol-induced sleep in CD1 albino mouse assessed as induction time 1 mg/kg, ip; format: functional; settings: route intraperitoneal; procedure, shortened: as §5
Bos taurus [25] = species: Bos taurus; test: Displacement of [3H]flumazenil from CBR in bovine cortical membrane at 10 uM; format: cell membranes
Mus musculus [26] = test: Effect on learning and memory performance in CD1 albino mouse assessed as retention session latency at 12.5 mg/kg, po by passive avoidance test; format: functional; procedure, shortened: as §3
Mus musculus [27] = test: Toxic myorelaxant activity in CD1 albino mouse assessed as number of falls in 30 secs at 6.5 mg/kg, po after 30 mins by rotarod test; format: toxicity, organism-based; design: dose 6.5 mg/kg, route oral; settings: in vivo; procedure, shortened: as §2
Mus musculus [28] = test: Effect on ethanol-induced sleep in CD1 albino mouse assessed as induction time 12.5 mg/kg, po; format: functional; procedure, shortened: as §5
Mus musculus [29] = test: Anticonvulsant activity in CD1 albino mouse assessed as pentylenetetrazole-induced death latency time at 6.5 mg/kg, po; format: functional; procedure, shortened: as §1
Mus musculus [30] = test: Effect on ethanol-induced sleep in CD1 albino mouse assessed as induction time at 3 mg/kg, po; format: functional; procedure, shortened: as §5
Mus musculus [31] = test: Antianxiety activity in CD1 albino mouse assessed as number of crosses at 1 mg/kg, po by light-dark box method; format: functional; procedure, shortened: as §4
Mus musculus [32] = test: Effect on ethanol-induced sleep in CD1 albino mouse time assessed as endurance time 1 mg/kg, ip; format: functional; settings: route intraperitoneal; procedure, shortened: as §5
Mus musculus [33] = test: Antianxiety activity in CD1 albino mouse assessed as time spent in light at 6.5 mg/kg, po by light-dark box method; format: functional; procedure, shortened: as §4
Mus musculus [34] = test: Antianxiety activity in CD1 albino mouse assessed as number of crosses at 12.5 mg/kg, po by light-dark box method; format: functional; procedure, shortened: as §4
Mus musculus [35] = test: Effect on ethanol-induced sleep in CD1 albino mouse assessed as induction time 6.5 mg/kg, po; format: functional; procedure, shortened: as §5
Mus musculus [36] = test: Toxic myorelaxant activity in CD1 albino mouse assessed as number of falls in 30 secs at 1 mg/kg, po after 30 mins by rotarod test; format: toxicity, organism-based; design: dose 1 mg/kg, route oral; settings: in vivo; procedure, shortened: as §2
Mus musculus [37] = test: Effect on learning and memory performance in CD1 albino mouse assessed as training session latency at 3 mg/kg, po by passive avoidance test; format: functional; procedure, shortened: as §3
Mus musculus [38] = test: Antianxiety activity in CD1 albino mouse assessed as number of crosses at 6.5 mg/kg, po by light-dark box method; format: functional; procedure, shortened: as §4
Rattus norvegicus [39] = species: Rattus norvegicus; test: Inverse agonist activity at CBR in Sprague-Dawley rat brain cortex assessed as decrease in chloride influx; format: functional
Mus musculus [40] = test: Effect on learning and memory performance in CD1 albino mouse assessed as retention session latency at 6.5 mg/kg, po by passive avoidance test; format: functional; procedure, shortened: as §3
Rattus norvegicus [41] = species: Rattus norvegicus; test: Agonist activity at CBR in Sprague-Dawley rat brain cortex assessed as increase in chloride influx; format: functional, tissue-based
Mus musculus [42] = test: Anticonvulsant activity in CD1 albino mouse assessed as pentylenetetrazole-induced convulsion latency time at 6.5 mg/kg, po; format: functional; procedure, shortened: as §1
Mus musculus [43] = test: Antianxiety activity in CD1 albino mouse assessed as number of crosses at 3 mg/kg, po by light-dark box method; format: functional; procedure, shortened: as §4
Mus musculus [44] = test: Anticonvulsant activity in CD1 albino mouse assessed as pentylenetetrazole-induced convulsion latency time at 1 mg/kg, ip; format: functional, organism-based; design: dose 1 mg/kg; procedure, shortened: as §1
Mus musculus [45] = test: Effect on learning and memory performance in CD1 albino mouse assessed as retention session latency at 1 mg/kg, ip by passive avoidance test; format: functional; settings: route intraperitoneal; procedure, shortened: as §3
Mus musculus [46] = test: Antianxiety activity in CD1 albino mouse assessed as time spent in light at 1 mg/kg, ip by light-dark box method; format: functional; settings: route intraperitoneal; procedure, shortened: as §4
Mus musculus [47] = test: Anticonvulsant activity in CD1 albino mouse assessed as pentylenetetrazole-induced death latency time at 1 mg/kg, ip; format: functional, organism-based; design: dose 1 mg/kg; procedure, shortened: as §1
Mus musculus [48] = test: Effect on learning and memory performance in CD1 albino mouse assessed as training session latency at 1 mg/kg, ip by passive avoidance test; format: functional; settings: route intraperitoneal; procedure, shortened: as §3

CN1C(=O)CN=C(c2ccccc2F)c2cc([N+](=O)[O-])ccc21 [FLUNITRAZEPAM]
Ratio Ki (Bos taurus [1]): 1.68
Ratio Ki (Homo sapiens [2]): 1.6
Ki [3]: 5.17 nM
Ki [4]: 6.5 nM

CCOC(=O)c1ncn2c1CN=C(c1ccc([N+](=O)[O-])cc1)c1ccccc1-2
IC50 [3]: 1.8 nM

CCOC(=O)c1ncn2c1CN(C)C(=O)c1cc(F)ccc1-2 [FLUMAZENIL]
Ki [3]: 1.9 nM

CCOC(=O)c1ncn2c1CN=C(c1cccc([N+](=O)[O-])c1)c1cc(F)ccc1-2
Ratio Ki (Bos taurus [1]): 1.19
Time (Mus musculus [5]): 21.9 min
Activity (Homo sapiens [6]): > 80%
Activity (Mus musculus [7]): 2.1
Activity (Mus musculus [8]): 2.3
Time (Mus musculus [9]): 88.7 s
Time (Mus musculus [10]): 186.8 s
Activity (Mus musculus [11]): 14.6
Time (Mus musculus [12]): 16 s
Ratio Ki (Homo sapiens [2]): 1.2
Time (Mus musculus [13]): 18.7 min
Time (Mus musculus [14]): 132 s
Time (Mus musculus [15]): 39.8 min
Ki [3]: 4.4 nM
Ki [4]: 9.7 nM
Time (Mus musculus [16]): 169.3 s
Time (Mus musculus [17]): 17.9 s
Time (Mus musculus [18]): 177.8 min
Activity (Mus musculus [19]): 123.7
Activity (Mus musculus [20]): 4.4
Time (Mus musculus [21]): 23.6 min
Time (Mus musculus [22]): 118.2 min
Time (Mus musculus [23]): 13.5 min
Time (Mus musculus [24]): 6.8 min
Activity (Bos taurus [25]): > 80%
Time (Mus musculus [26]): 55.7 s
Activity (Mus musculus [27]): 2.7
Time (Mus musculus [28]): 6.8 min
Time (Mus musculus [29]): 22.5 min
Time (Mus musculus [30]): 6.1 min
Activity (Mus musculus [31]): 8.6
Time (Mus musculus [32]): 177.8 min
Time (Mus musculus [33]): 181.2 s
Activity (Mus musculus [34]): 5.1
Time (Mus musculus [35]): 7.3 min
Activity (Mus musculus [36]): 2.2
Time (Mus musculus [37]): 18.3 s
Activity (Mus musculus [38]): 5.4
Activity (Rattus norvegicus [39]): Active
Time (Mus musculus [40]): 76.5 s
Activity (Rattus norvegicus [41]): Active
Time (Mus musculus [42]): 19.3 min
Activity (Mus musculus [43]): 5.6

CN1C(=O)CN=C(c2ccccc2)c2cc(Cl)ccc21 [DIAZEPAM]
Activity (Mus musculus [44]): inactive
Time (Mus musculus [45]): 52.3 s
Time (Mus musculus [24]): 4.6 min
Time (Mus musculus [46]): 175.3 s
Activity (Mus musculus [47]): inactive
Time (Mus musculus [32]): >210 min
Time (Mus musculus [48]): 20.9 s

CCOC(=O)c1ncn2c1CN=C(c1ccc([N+](=O)[O-])cc1)c1cc(F)ccc1-2
Ratio Ki (Bos taurus [1]): 0.89
Activity (Homo sapiens [6]): > 80%
Ratio Ki (Homo sapiens [2]): 0.86
Ki [3]: 14.8 nM
Ki [4]: 20 nM
Activity (Bos taurus [25]): > 80%
Activity (Rattus norvegicus [39]): Active
Activity (Rattus norvegicus [41]): Active

Reference: ChEMBL document CHEMBL1155898 (J Med Chem, 2008)
